Screening data from PubChem BioAssay.
ABCG2 inh: inhibitors of human ABCG2 transporter, ABCB1 counter-screen | IgMXP3 cells, JC-1 efflux, flow cytometry | 0.1% of 190,000 active | inhibition, % at 6.6 µM | Q9UNQ0 | AID 1325;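 active means inhibition above 80%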
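Incubation: cells with compound and JC-1, 10 min at 25 °C, rotating, no wash / Test system: IgMXP3 (ABCG2) plus far-red-tagged CCRF-Adr (ABCB1) cells / Compound dosing: one concentration, 6.6 µM final / Also added: JC-1 fluorescent substrate / Evaluation: efflux inhibition in percent versus controls / Detection: flow cytometry, 530 nm JC-1 signal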
RGS7-Gao reg: human RGS7-Galphao interaction regulation; P09471; 0.35% of 220,000 active; Multiplexed bead flow cytometry, RGS7-Galphao binding; actives lie on both sides; binding response (% of control), % at 10 µM; in the data active means binding response below about 49% or above about 150%; inconclusive means no clear call, values can overlap the other calls; inactive means in between;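 further: fluorescent Galphao held in activated GDP-AlF4 state binding bead-coupled RGS7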
Target sequence (P09471 whole entry, looked up): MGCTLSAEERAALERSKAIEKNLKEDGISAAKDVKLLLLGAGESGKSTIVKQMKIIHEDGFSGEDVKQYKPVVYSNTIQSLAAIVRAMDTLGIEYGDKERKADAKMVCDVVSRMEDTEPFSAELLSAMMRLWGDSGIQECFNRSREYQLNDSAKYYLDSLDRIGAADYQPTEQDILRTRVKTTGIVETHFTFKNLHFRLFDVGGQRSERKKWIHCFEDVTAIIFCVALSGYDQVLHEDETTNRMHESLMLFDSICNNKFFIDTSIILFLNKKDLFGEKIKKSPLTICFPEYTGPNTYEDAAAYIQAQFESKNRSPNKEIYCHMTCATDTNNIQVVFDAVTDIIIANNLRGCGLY
RGS16-Gao HTS: regulators of human RGS16-Galphao interaction. O15492+P09471. bead-based flow cytometry RGS16-Galphao binding, fluorescence; actives lie on both sides. binding response (% of control), % at 10 µM. 0.38% of 220,000 active. AID 1441; call rule not given here;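 further: Galphao activated by GDP with aluminum fluoride before binding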
ABCB1 block: human ABCB1 inhibition, ABCG2 as counter-screen. CCRF-Adr cells, JC-1 efflux, flow cytometry. P08183. inhibition, % at 6.6 µM. 0.067% of 190,000 active. AID 1326; in the data active means inhibition above about 40%;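 further: higher value means more JC-1 retained so stronger ABCB1 efflux block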
RGS8-Gao reg: regulators of human RGS8-Galphao interaction; P09471; multiplexed bead flow cytometry, RGS8-Galphao binding; actives lie on both sides; response (percent of control binding), % at 10 µM; 0.34% of 220,000 active; in the data active means response below about 60% or above about 140%; inactive means in between;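 further: Galphao activated as the GDP aluminium fluoride complex binding bead-coupled RGS8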
RGS4-Gao reg: modulates binding of RGS4 to human Galphao | Multiplexed bead flow cytometry; actives lie on both sides | P09471 | binding response (% of control), % at 10 µM | AID 1415 | 0.33% of 220,000 active; in the data active means binding response below about 49% or above about 150%; inactive means in between;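 further: fluorescent Galphao activated with aluminum fluoride binding bead-coupled RGS4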
ABCB1 confirm: inhibits human ABCB1 efflux, confirmed at single point; AID 1451; shares compounds with ABCG2 inh; 7% of 270 active; CCRF-Adr cells, JC-1 efflux, flow cytometry; inhibition, % at 6.6 µM;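 active means inhibition of pump activity above 50%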
ABCG2 confirm: confirmation of human ABCG2 transporter inhibitors, ABCB1 counter-screen | shares compounds with ABCG2 inh | IgMXP3 cells, JC-1 efflux, flow cytometry | inhibition, % at 6.6 µM | 6% of 270 active | AID 1453;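 active means inhibition above 50%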
IgMXP3 fluor: IgMXP3 autofluorescence flag for ABCG2 confirmation | shares compounds with ABCG2 inh | fluorescence at 6.6 µM | 30% of 270 active | IgMXP3 cells, compound autofluorescence 488/530 nm, flow; active compounds read high;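 active means fluorescence in ABCG2-expressing cells above the plate's control-well mean plus 3 SD, cut at about 15 in these data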
CCRF autofluor: CCRF-Adr autofluorescence flag for ABCB1 confirmation; shares compounds with ABCG2 inh; CCRF-Adr cells, compound autofluorescence 488/530 nm, flow cytometry; active compounds read high; fluorescence at 6.6 µM; 30% of 270 active;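 active means fluorescence beyond the plate control mean plus 3 SD, with a fluorescence-to-maximum score over 2, cut at about 25 in these data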
Large screens that a line does not name were inactive (follow-up assays come after a bar, where shown). Hits are enriched below; roughly 0.83% of the tested compounds scored in any of these assays.

CC(C)CCn1c(O)c(N=Nc2ccccn2)c2ccccc21	ABCG2 inh 87 | ABCB1 confirm inactive | ABCG2 confirm inactive | IgMXP3 fluor inactive | CCRF autofluor inactive
N#Cc1ccccc1Cn1cc(/C=C/[N+](=O)[O-])c2ccccc21	none
O=C(COC(=O)c1ccc(S(=O)(=O)Nc2ccccc2)cc1)NCCN1C(=O)CSC1=O	none
CCOc1nc(NCCO)nc(Nc2ccc([N+](=O)[O-])cc2)n1	none | ABCB1 confirm inactive | ABCG2 confirm inactive | IgMXP3 fluor inactive | CCRF autofluor inactive
CCOC(=O)C1=C(O)/C(=C/c2ccc(OCC(=O)O)c(OC)c2)SC1=Nc1ccc(OCC)cc1	ABCB1 block 50 | ABCB1 confirm inactive | ABCG2 confirm inactive | IgMXP3 fluor inactive | CCRF autofluor inactive
CCOC(=O)c1c(-c2ccc(C)cc2)csc1NC(=O)/C(C#N)=C/c1ccc(O)c(OC)c1	ABCG2 inh 132, ABCB1 block 117 | ABCB1 confirm inactive | ABCG2 confirm inactive | IgMXP3 fluor 80 | CCRF autofluor 222
COc1ccccc1NC(=O)CN1CCSc2ccccc21	none
COc1ccc(C2SCC(=O)N2CCc2ccc(OC)c(OC)c2)cc1 (stereo not given)	none
CS(=O)(=O)N(CCc1ccccc1)CC(=O)Nc1ccc2c(c1)OCO2	none
Cc1cc(NC(=O)C(C)C)n(-c2nc3ccccc3s2)n1	ABCG2 inh 81, RGS7-Gao reg inconclusive | ABCB1 confirm inactive | ABCG2 confirm inactive | IgMXP3 fluor inactive | CCRF autofluor inactive
O=C(CN1CCN(c2ccccc2O)CC1)NC(=O)NC1CCCC1	none
N#C/C(=C/c1ccc(N2CCCCC2)o1)C(=O)Nc1ccc(Cl)cc1	ABCG2 inh 82, ABCB1 block 45 | ABCB1 confirm inactive | ABCG2 confirm inactive | IgMXP3 fluor 171 | CCRF autofluor 118
CCN(CC)P(=O)(Nc1cccc(C(F)(F)F)c1)c1ccc(N(C)C)cc1NC(=O)c1ccco1 (stereo not given)	RGS7-Gao reg inconclusive, ABCB1 block 56 | ABCB1 confirm 62 | ABCG2 confirm inactive | IgMXP3 fluor inactive | CCRF autofluor 37
CN(CC(=O)N1CCN(c2cccc(Cl)c2)CC1)S(=O)(=O)c1cnc[nH]1	none
NC(=O)NC(=O)COC(=O)c1cccc(S(=O)(=O)N2CCCCCC2)c1	RGS7-Gao reg inconclusive (no result: ABCG2 inh, ABCB1 block)
O=c1cc2oc3cc(O)c(O)cc3c(-c3ccccc3O)c-2cc1O	RGS7-Gao reg inconclusive (no result: ABCG2 inh, ABCB1 block)
CCOC(=O)c1ccc(NC(=O)CC2C(=O)N(c3ccc(F)cc3)C(=O)N2CCC(C)C)cc1 (stereo not given)	none
CCOc1ccc(C(=O)Nc2ccccc2N2CCCC2)cc1	none
CC1Oc2ccccc2N(CC(=O)NCc2ccc3c(c2)OCO3)C1=O (stereo not given)	none
CCC(NC(=O)CCl)c1ccc(C)cc1 (stereo not given)	none | ABCB1 confirm inactive | ABCG2 confirm inactive | IgMXP3 fluor inactive | CCRF autofluor inactive
CCOc1ccccc1NC(=O)C(OC(=O)c1ccc(N(C)C)cc1)c1ccccc1 (stereo not given)	ABCG2 inh 117 | ABCB1 confirm inactive | ABCG2 confirm 63 | IgMXP3 fluor inactive | CCRF autofluor inactive
CCOC(=O)c1c(C)nc(SC)c(C#N)c1-c1ccccc1	ABCG2 inh 85 | ABCB1 confirm inactive | ABCG2 confirm inactive | IgMXP3 fluor inactive | CCRF autofluor inactive
COc1ccc(S(=O)(=O)c2cnc3ccc(OC)cc3c2N2CCC3(CC2)OCCO3)cc1	ABCG2 inh 92 | ABCB1 confirm inactive | ABCG2 confirm inactive | IgMXP3 fluor inactive | CCRF autofluor inactive
